Assays:
[1] = melting temperature; fluorescence melt of hairpins on a sequencing array, two-state fit, raised by 9.35 °C to match UV melts; conditions: sodium 0.088 M
Summary of the method: (§1)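 With Cy3 and quencher oligos annealed, library hairpins on a sequenced MiSeq flow cell were imaged for Cy3 fluorescence in 50 mM Na-HEPES pH 8.0, 25 mM NaCl, in 2.5 °C steps up to 60 °C. Melting temperature and folding enthalpy were derived from bootstrapped two-state fits of signals normalised to pre-quench Cy3 and to control constructs. Four replicates were combined by inverse variance, with fitted temperatures raised by 9.35 °C to match UV melts.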

[2] = folding enthalpy; higher = less favourable; fluorescence melt of hairpins on a sequencing array, two-state fit; conditions: sodium 0.088 M
Summary of the method: as §1

| Sequence | Tm [1] [°C] | folding enthalpy [2] [kcal/mol] |
| --- | --- | --- |
| GGGACCGAAAGGTACCC ((((((....))).))) | 64.1 | -18.9 |
| GATCGAGGTTTCGATC ((((((....)))))) | 53.2 | -44.7 |
| GCAAACCCGAAAGGGTGC (((..(((....)))))) | 51.7 | -17.5 |
| GATCGTACGAACGATC ((((((....)))))) | 53.3 | -34.3 |
| GCGCATGGAAACACACGC (((..((....))..))) | 29.6 | -19.4 |
| GAGCACGAAAGTGGGCTC ((((((....)))..))) | 54.7 | -23.5 |
| GCGGACGAAAGTCCCGC ((((((....))).))) | 67.1 | -20.8 |
| GATCGCAGTGGCGATC ((((((....)))))) | 67.5 | -31.5 |
| GCGGCACCGAAAGGTCGC (((..(((....)))))) | 54.4 | -21.1 |
| GGCCGGGCGAAAGCCGCC (((..(((....)))))) | 57.7 | -18.1 |
| CGCATCGGAAACGAAGCG (((.(((....))).))) | 51.7 | -31.2 |
| TCTCTGAAAAGAGA (((((....))))) | 37.2 | -12.1 |
| GCAGACGAAAGTCCTGC ((((((....))).))) | 52.9 | -23.8 |
| GCTTGCGAAAGCATGAGC ((((((....)))..))) | 52.6 | -22.9 |
| GATCGCTGATGCGATC ((((((....)))))) | 67.2 | -34.8 |
| GCGGCGACCCGC ((((....)))) | 57.3 | -15.4 |
| GACGCTGGAAACAGCATC ((.((((....)))).)) | 41.3 | -12.7 |
| GCCACAGGAAACTATGGC ((((.((....)).)))) | 39.3 | -31.8 |
| GATCTAGCTTAGATC ((((((...)))))) | 38.1 | -29.4 |
| GTGCCAGCGAAAGCTCAC (((..(((....)))))) | 52.6 | -6.66 |
| GCAGACGAAAGTCAATGC ((((((....)))..))) | 43.9 | -19.3 |
| GGTTTTCGAAAGAAACC (((.(((....)))))) | 44.8 | -23.1 |
| GATCACCATGGTGATC ((((((....)))))) | 63.8 | -43.6 |
| GTTTCAGGAAACTGAGAC ((.((((....)))).)) | 37.3 | -24.9 |

| Sequence | Tm [1] [°C] | folding enthalpy [2] [kcal/mol] |
| --- | --- | --- |
| GCCCCGCGAAAGCGATGC ((..(((....)))..)) | 34.2 | -11.7 |
| GTCACGGGAAACCGTAAC ((.((((....)))).)) | 36.1 | -16.5 |
| GCCCGGCGAAAGCGGCGC ((.(.((....)).).)) | 64.6 | -21.1 |
| GATCTTAGGCAAGATC ((((((....)))))) | 42.8 | -27.9 |
| GATCAAGCCTTTGATC ((((((....)))))) | 49.2 | -40.7 |
| GCCACAGGAAACTGCGGC (((.(((....))).))) | 52 | -56.4 |
| GAGCGCGAAAGCGCACTC ((((((....)))..))) | 60.4 | -10 |
| GATCTCCAGGAGATC ((((((...)))))) | 52.3 | -37.3 |
| GATGAAGGAAACCTCATC (((((.(....).))))) | 36.1 | -24.7 |
| GAATTGGGAAACCAACTC ((.((((....)))).)) | 26 | -10.9 |
| GGATCAGGAAACTGATCC (((((((....))))))) | 64.5 | -44.2 |
| GATCAAACGGTTGATC ((((((....)))))) | 44.2 | -36 |
| GATAGGACGAAAGTCATC (((..(((....)))))) | 25.2 | -7.28 |
| GGCATGGGAAACCATACC ((.((((....)))).)) | 41 | -26.2 |
| GCCGTTGGAAACGATGGC (((.(.(....).).))) | 42.9 | -23.1 |
| GTCACATCGAAAGATGAC (((..(((....)))))) | 30.2 | -12.8 |
| GCTTGGCGAAAGCAAGGC ((.(.((....)).).)) | 45.6 | -14.9 |
| GCCTCGCGAAAGCGAAGC ((.((((....)))).)) | 56.5 | -18.7 |
| GACGACGAAAGTCACGTC ((((((....)))..))) | 41.1 | -19.6 |
| GATCTGTGCACAGATC ((((((....)))))) | 57.9 | -48.9 |
| GCATGCCGAAAGGCTTGC (((.(((....))).))) | 66.2 | -26.9 |
| GATCCATTTTTGGATC ((((((....)))))) | 54 | -39.5 |
| GGGTACGAAAGTAGCCC ((((((....))).))) | 56.2 | -26.3 |
| GTGGGCGAAAGCCAACAC ((((((....)))..))) | 53.5 | -15 |

| Sequence | Tm [1] [°C] | folding enthalpy [2] [kcal/mol] |
| --- | --- | --- |
| GCATTCGAAAGAATGTGC ((((((....)))..))) | 50.6 | -36.8 |
| GACACCGAAAGGTTGTC ((((((....))).))) | 53.2 | -25.3 |
| GTTACTCGAAAGAGAAC (((.(((....)))))) | 31.5 | -13.7 |
| GAACCAGGAAACTGGCTC ((.((((....)))).)) | 39.6 | -21.8 |
| GATCATCCATATGATC ((((((....)))))) | 47 | -34.9 |
| GTCGGGGCGAAAGCCGAC (((..(((....)))))) | 56.9 | -17.2 |
| GTCCTGGGAAACCGGGAC ((((.((....)).)))) | 55.7 | -39.2 |
| GTGATAACGAAAGTTCAC (((..(((....)))))) | 37.5 | -15.1 |
| GTCCAAGGAAACTCGGAC ((((.((....)).)))) | 38.8 | -30.6 |
| GATCAGAATCTGATC ((((((...)))))) | 45.4 | -31.4 |
| GGGAGTGGAAACACTTCC ((.((((....)))).)) | 50.5 | -36.2 |
| GATCCCCGAGGGATC ((((((...)))))) | 62 | -31.8 |
| GCGTTGCGAAAGCTGCGC (((..((....))..))) | 65.1 | -36.3 |
| GATCTTCGTGAAGATC ((((((....)))))) | 53.3 | -41 |
| GGCTGCGAAAGCAGCGCC ((((((....)))..))) | 68.8 | -5.65 |
| GTGCATGGAAACATGTGC (..((((....))))..) | 43 | -25 |
| GTGATCGAAAGATAACAC ((((((....)))..))) | 34.5 | -23.6 |
| GCGGGGCGAAAGCCTAGC ((..(((....)))..)) | 64.2 | -19.2 |
| GCGTAGTTACGC ((((....)))) | 54.4 | -22.4 |
| GCGTGTGGAAACACATGC ((.((((....)))).)) | 57.5 | -42 |
| GATCGCGAAAGCGAAATC ((((((....)))..))) | 37.2 | -9.22 |
| GGTTAAGGAAACTTAGCC ((.((((....)))).)) | 38.5 | -28 |
| GATCATGCAATGATC ((((((...)))))) | 59.2 | -46 |
| GCGCGGCGAAAGCGGTGC ((.(.((....)).).)) | 65.2 | -31.2 |

| Sequence | Tm [1] [°C] | folding enthalpy [2] [kcal/mol] |
| --- | --- | --- |
| GCGTGAGCGAAAGCTCGC (((..(((....)))))) | 53 | -10.4 |
| GAATTTGGAAACAAGTTC (((.(((....))).))) | 33.8 | -28.8 |
| GTGGGAGGAAACTCTCGC (.(.(((....))).).) | 37.2 | -30.2 |
| GCGATTGGAAACGATTGC ((.((.(....).)).)) | 36.4 | -26.7 |
| GATCATGATCATGATC ((((((....)))))) | 51.4 | -52.3 |
| GATCGGAGATCCGATC ((((((....)))))) | 56 | -27.6 |
| GATCGAACCCTCGATC ((((((....)))))) | 50.2 | -39.5 |
| GATCCTTTCTAGGATC ((((((....)))))) | 53.7 | -40.5 |
| GCGACTGTCGC ((((...)))) | 48 | -33 |
| GATCAGTAGCTGATC ((((((...)))))) | 48.3 | -35.8 |
| GATCAGGGGCCTGATC ((((((....)))))) | 53 | -33.1 |
| GATCCGGGAAACTGGATC (((((.(....).))))) | 52.1 | -41.7 |
| GGATACGAAAGTATCC ((((((....)))))) | 66 | -39.1 |
| GCCGTCGAAAGACTGGGC ((((((....)))..))) | 53.7 | -26.4 |
| GAGTTGGCGAAAGCCCTC (((..(((....)))))) | 28.7 | -11.1 |
| GCGAGGGTTCGC ((((....)))) | 49.3 | -15.7 |
| GTTGGTCGAAAGACAAC (((.(((....)))))) | 45.7 | -20.4 |
| GATCCGACAGCGGATC ((((((....)))))) | 54 | -34.2 |
| GCCGGCGAAAGCCTGGGC ((((((....)))..))) | 60 | -24.5 |
| GCAGAGCGAAAGCTCCGC ((.((((....)))).)) | 61.1 | -16.8 |
| GCGACAGCTCGC ((((....)))) | 67 | -9.44 |

— the array DNA melting data of Ke et al. (doi:10.1101/2024.01.08.574731)
